For series [1] the following is noted: degradation product of bacitracin A; cited from earlier work.
The conditions of series [2]: formation in vivo limits systemic applications; cited from earlier work.
In series [3] the test system is S. simulans 22. Kind of series: MIC determination. It is filed as cell-based. Conditions: Table 1; lysogeny broth (LB) supplemented with 0.3 mM ZnSO4; 37 °C, 18 h; visual inspection; median of a minimum of triplicates. Put shortly:
(§1)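 Strains from glycerol stocks are grown overnight on blood agar at 37 °C. A single colony goes into TSB and grows at 37 °C to OD600 0.5, then is diluted 100-fold in ZnSO₄-supplemented LB to 10⁶ CFU mL⁻¹. Test compounds are 2-fold serially diluted in the same medium, in triplicate, and mixed with an equal volume of inoculum. Plates are sealed under breathable membranes and incubated 18 h at 37 °C, shaking at 600 rpm. MIC is read visually.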

The test system of series [4] is S. aureus USA300 (MRSA). Nature of the series: MIC determination. It is filed as cell-based. Conditions: Table 1; lysogeny broth (LB) supplemented with 0.3 mM ZnSO4; 37 °C, 18 h; visual inspection; median of a minimum of triplicates. Put shortly: as §1
Series [5] has as its system S. aureus ATCC 29213 (MSSA). Kind of series: MIC determination. The class given is cell-based. As to conditions: Table 1; lysogeny broth (LB) supplemented with 0.3 mM ZnSO4; 37 °C, 18 h; visual inspection; median of a minimum of triplicates. Put shortly: as §1
Series [6] has as its system E. faecium E980. Kind of series: MIC determination. Conditions: Table 1; lysogeny broth (LB) supplemented with 0.3 mM ZnSO4; 37 °C, 18 h; visual inspection; median of a minimum of triplicates. The class given is cell-based. Put shortly:
as §1

In brackets after ≈: the same amount, converted by molar mass.

As for bacitracin F, the antibiotic activity entry in series [1] was “inactive”. Moreover, the nephrotoxicity result in series [2] was “nephrotoxic”.

Turning to `CN[C@H](CC(C)C)C(=O)N[C@H]1C(=O)N[C@@H](CC(N)=O)C(=O)N[C@H]2C(=O)N[C@H]3C(=O)N[C@H](C(=O)N[C@H](C(=O)O)c4cc(O)cc(O)c4-c4cc3ccc4O)[C@H](O)c3ccc(c(Cl)c3)Oc3cc2cc(c3O[C@@H]2O[C@H](CO)[C@@H](O)[C@H](O)[C@H]2O[C@H]2C[C@](C)(N)[C@H](O)[C@H](C)O2)Oc2ccc(cc2Cl)[C@H]1O` [Vancomycin], the “MIC S. simulans 22” value in series [3] was 0.5 µg/mL (≈ 0.345 µM). Also, the “MIC S. aureus USA300 (MRSA)” value in series [4] came to 2 µg/mL (≈ 1.38 µM). Moreover, the “MIC S. aureus ATCC 29213 (MSSA)” value in series [5] stood at 1 µg/mL (≈ 0.69 µM). In addition, in series [6], the “MIC E. faecium E980” value came to 0.5 µg/mL (≈ 0.345 µM).

These data come from article PMC10099996 (Chembiochem, 2022).
